# Screening data: PubChem BioAssay, The Scripps Research Institute Molecular Screening Center
# In the library only some 2.1% were active in any assay of this set; here they are far more common.
# MsrA inhibitor – inhibits bovine methionine sulfoxide reductase A. 0.75% of 360,000 active. inhibition, % at 15.5 µM. purified bovine MsrA, absorbance read-out; in the data active means inhibition above about 4.5%;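 further: 0% = vehicle wells with enzyme and 100% = reference inhibitor wells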
# PKA-R2B activ – activators of human PKA-R2B complex; P22694+P31323; PKA-R2B holoenzyme dissociation, Cy5-IP20 fluorescence polarization; R2B truncated from residue 108, S112A mutant; 0% DMSO only, 100% 113 µM cGMP; activation, % at 11.4 µM; 0.079% of 340,000 active; AID 504700;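 active means activation above a cutoff set at the mean over all compounds plus 3 SD, cut at about 18% in these data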;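 further: higher means more holoenzyme dissociation and a rise in polarization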
# Target sequence (P31323 whole entry, looked up, other chains not shown, the tested form may be a part): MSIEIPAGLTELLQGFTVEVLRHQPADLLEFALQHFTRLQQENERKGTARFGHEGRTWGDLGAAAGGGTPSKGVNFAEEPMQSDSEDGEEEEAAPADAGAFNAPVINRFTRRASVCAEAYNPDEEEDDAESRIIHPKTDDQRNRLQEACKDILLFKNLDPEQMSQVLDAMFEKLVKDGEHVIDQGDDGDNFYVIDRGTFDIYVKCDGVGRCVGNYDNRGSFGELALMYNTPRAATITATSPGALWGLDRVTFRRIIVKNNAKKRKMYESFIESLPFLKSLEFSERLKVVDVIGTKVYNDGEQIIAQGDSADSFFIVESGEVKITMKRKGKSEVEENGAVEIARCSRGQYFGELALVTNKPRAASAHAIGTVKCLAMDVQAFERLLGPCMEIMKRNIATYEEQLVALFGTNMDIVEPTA
# IMP-1 inh – inhibitors of Pseudomonas aeruginosa IMP-1 metallo-beta-lactamase; inhibition, % at 5.6 µM; purified IMP-1, nitrocefin hydrolysis, epi-absorbance fluorescence; 0.45% of 290,000 active;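 active means inhibition above the mean plus 3 SD of all compounds in the same screening run, cut at about 4.5% in these data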;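 further: 0% = IMP-1 with DMSO and 100% = DMSO wells lacking enzyme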
#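 assay system = purified recombinant IMP-1 metallo-beta-lactamase enzyme | schedule = 15 min preincubation plus 25 min reaction at 25 °C | signal = Epi-absorbance fluorescence, 480 nm excitation, 530 nm emission | read-out basis = percent inhibition from optical density relative to buffer-blank wells | controls = IMP-1 with DMSO as 0%, enzyme-free DMSO as 100%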
# PKA-R1A act – activators of PKA-R1A complex | PKA-R1A dissociation, Cy5-IP20 fluorescence polarization; scaled: DMSO 0%, 113 µM cGMP 100% | 0.083% of 340,000 active | activation, % at 11.4 µM;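 active means percent activation above the mean of all tested compounds plus 3 SD, cut at about 19% in these data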;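 further: higher means more PKAc released from R1A so a rise in polarization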
# VIM-2 inh – inhibitors of Pseudomonas aeruginosa VIM-2 metallo-beta-lactamase | purified VIM-2, nitrocefin hydrolysis, epi-absorbance fluorescence | inhibition, % at 5.6 µM | 0.89% of 290,000 active | AID 1527;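 active means inhibition above the mean of all tested compounds plus 3 SD, cutoff set per screening run, cut at about 7.5% in these data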;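 further: red hydrolysis product quenches plate fluorescence so inhibitors raise well fluorescence; 0% = enzyme with DMSO and 100% = DMSO without enzyme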
# MsrA act – activates bovine MsrA enzyme. 0.3% of 360,000 active. purified bovine MsrA, absorbance read-out. activation, % at 10.6 µM; in the data active means activation above about 7.5%;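 further: 0% = vehicle and 100% = reference activator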
# R1A FP artifact – fluorescence polarization artifact in PKA-R1A activator counter-screen. activation, % at 11.4 µM. Cy5-IP20 peptide alone, fluorescence polarization artifact counterscreen. AID 504799. shares compounds with PKA-R1A act. 7% of 280 active;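 active means mean activation over triplicate runs exceeds the adjusted cutoff derived for the parent primary screen, cut at about 19% in these data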;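 further: no PKA protein present so any polarization rise reflects compound interference; 0% = tracer peptide mix alone and 100% = mix with added PKA catalytic subunit; higher means stronger polarization artifact and likely false positive in parent screen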
# PKA-R1A act conf – PKA-R1A complex activation, confirmation. shares compounds with PKA-R1A act. 9% of 280 active. activation, % at 11.4 µM. Cy5-IP20 fluorescence polarization, PKA-R1A holoenzyme dissociation. AID 504800;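 active means mean activation over replicate wells exceeds the adjusted hit threshold taken from the earlier primary screen, cut at about 20% in these data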;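 further: 0% = holoenzyme mix with DMSO only and 100% = cGMP-activated control wells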
# * marks the source's active call; other numbers are inactive results; . = no result shown.
SMILES,MsrA inhibitor,PKA-R2B activ,IMP-1 inh,PKA-R1A act,VIM-2 inh,MsrA act,R1A FP artifact,PKA-R1A act conf
O=C(Cn1cnc2c(NCc3ccccc3)ncnc21)NCCc1cc2ccccc2[nH]1,-1,-3,.,0,.,-11,.,.
Cc1ccc(CNC(=O)CN(c2ccc(Cl)cc2)S(C)(=O)=O)cc1,0,-13,-3,21*,1,-3,3,0
COc1cc2c(C#Cc3cccnc3)c(-c3ccsc3)oc(=O)c2cc1OC,-1,-8,.,1,.,-2,.,.
CCc1noc(C)c1C(=O)N(CC)CC(=O)Nc1cc(Cl)ccc1C,0,1,.,19*,.,0,3,3
CCOC(=O)c1c(NC(=O)c2c(C(=O)O)cccc2[N+](=O)[O-])sc2c1CCCC2,2,-8,1,19*,2,-3,4,1
CNC(=O)COC(=O)c1ccc(OCC(=O)Nc2ccccc2OC)c(OC)c1,0,1,-5,22*,-5,-2,-3,1
Cc1ccc(S(=O)(=O)NC(=O)NC(C)Cc2ccccc2)cc1 (stereo unspecified),0,2,-4,22*,-2,-4,0,-1
COCCn1c(=NC(=O)CSCC(=O)NC2CCCCC2)sc2cc(OC)ccc21,1,12,-1,-3,-1,-10,.,.
CCCCC(=O)Nc1ccc(NC(=O)C2CC2)cn1,-1,-1,-3,20*,0,-2,5,5
CC(C)(C)C(=O)NCc1ccc(C(=O)CSc2nnc(C3CC3)n2C2CC2)s1,1,0,.,20*,.,-5,-2,0
CCCC(=O)Nc1nnc(SCC(=O)N2CCCCC2)s1,0,1,-1,19*,-3,2,-1,-1
O=c1cc2oc3cc(O)c(O)cc3c(-c3ccccc3O)c-2cc1O,.,-7,2,-6,4,-6,.,.
COc1ccccc1NC(=O)N(C)C[C@H]1OCc2cn(nn2)CCCC(=O)N([C@H](C)CO)C[C@@H]1C,-1,.,.,.,.,.,.,.
Cc1cc(C)n2nc(SCC(=O)c3ccc[nH]3)nc2n1,-1,-2,-2,22*,-2,-4,5,2
CN(C)Cc1ccccc1,0,.,.,.,.,.,.,.
CCN(CC)Cc1c(O)ccc2cc(-c3nc4ccccc4n3C)c(=O)oc12,2,10,-1,-1,3,-1,.,.
COc1cccc(C(=O)N[C@H](C(=O)N2CCC[C@H]2C(=O)NCCc2ccccc2Cl)c2ccccc2)c1,-1,.,.,.,.,.,.,.
O=C(NCc1nc2ccccc2[nH]1)C1=C[C@H](c2ccc(C(F)(F)F)cc2)C[C@H](OCc2ccc(CO)cc2)O1,1,14,-4,20*,-5,0,29*,18
CCOC(=O)c1c(NC(=O)CCC(=O)O)sc2c1CCCCC2,1,0,-1,20*,-1,-7,3,9
CC[n+]1c(P(=O)([O-])c2ccccc2)[nH]c2ccccc21,-1,-5,-1,21*,-3,1,6,4
O=C(Oc1ccc([N+](=O)[O-])cc1)C1CC(=O)N(c2ccc3c(c2)OCCO3)C1 (stereo unspecified),2,-4,.,-11,.,-9,.,.
CCCCN(CC)c1nc(N)c2c(N)nc(OCC)cc2c1C#N,1,-7,-2,-16,0,3,.,.
COc1ccccc1N1CCN(C(=O)c2cc(S(=O)(=O)N3CCOCC3)ccc2C)CC1,1,-1,.,19*,.,-3,-2,0
CC(=O)C1=C(C)NC(=S)NC1c1ccc(F)cc1 (stereo unspecified),1,.,.,.,.,.,.,.
CCc1nc2c(OCc3ccccc3C)cccn2c1N(C)C(=O)C(C)C,1,.,.,.,.,-6,.,.
